Experimental data gathered from unrelated publications.
Lines come from different studies, so protocols differ. pIC50: −log10 of the molar value.
Cell line: MCF7
Read-out: cell growth or viability

| Structure (SMILES) | method | tested at | time | endpoint | result |
| --- | --- | --- | --- | --- | --- |
| CC(=NNC(=O)c1ccccc1Br)c1ccc(Nc2nnc(-c3ccc(Cl)cc3)c3ccccc23)cc1 | MTT | 5 µM |  | cell death | 93.8% |
| COc1ccc(-c2cc(-c3ccc(Br)cc3)c3c(=O)[nH]c(=O)[nH]c3n2)cc1 | MTT |  | 48 h | pIC50 | 5.00 |
| O=C(Nc1ccccc1)Nc1ccc(Oc2nnc(-c3ccc(Cl)cc3)c3ccccc23)cc1 | MTT | 2.5 µM |  | cell death | 96.7% |
| COc1cccc(CNC[C@@](C)(O)[C@@H]2CC[C@@H](C)C[C@H]2OCc2ccccc2)c1 | MTT | 10 µM | 72 h | inhibition | 76.8% |
| CC(=O)c1nn(-c2ccccc2Cl)/c(=N/N=C(\C)c2ccc(NC(=O)c3ccccc3)cc2)s1 | MTT | 2.5 µM |  | viability | 6.21% |
| O=C(Nc1ccc(Oc2nnc(-c3ccc(Cl)cc3)c3ccccc23)cc1)c1ccccc1 | MTT | 2.5 µM |  | cell death | 93.4% |
| C[C@@H]1CC[C@@H]([C@](C)(O)CNCc2cccc(F)c2)[C@H](OCc2ccccc2)C1 | MTT | 10 µM | 72 h | inhibition | 72.7% |
| CCOC(=O)c1nn(-c2cccc(Cl)c2)/c(=N/N=C(\C)c2ccc(NC(=O)c3ccc(Cl)cc3)cc2)s1 | MTT | 10 µM |  | viability | 3.71% |
| CC(=O)Nc1ccc(Oc2nnc(-c3ccc(Cl)cc3)c3ccccc23)cc1 | MTT | 5 µM | 24 h | viability | 3.72% |
| COc1cc2ncnc(Nc3ccc4c(c3)/C(=C/c3ccccc3)C(=O)N4)c2cc1OC | MTT |  |  | pIC50 | 4.73 |
| O=C(NO)c1ccc(CNc2nc3cccc(-c4ccc5c(c4)OCO5)n3n2)cc1 | SRB |  |  | GI50 | 650 nM |
| C[C@@H]1CC[C@@H]([C@@](O)(CNCc2ccccc2)COCc2ccc(F)cc2)[C@H](OCc2ccc(F)cc2)C1 | MTT | 10 µM | 72 h | inhibition | 96.2% |
| CC(=NNC(=O)c1ccccc1)c1ccc(Nc2nnc(-c3ccc(Cl)cc3)c3ccccc23)cc1 | MTT | 10 µM |  | cell death | 94.1% |
| C[C@@H]1CC[C@@H]([C@](O)(CNCc2ccccc2)COCc2ccccc2)[C@H](OCc2ccccc2)C1 | MTT | 10 µM | 72 h | inhibition | 84.1% |
| CC(=O)c1nn(-c2ccc(C)cc2)/c(=N/N=C(\C)c2ccc(NC(=O)c3ccccc3)cc2)s1 | MTT | 78 nM |  | viability | 44.9% |
| O=C(CCn1c(=O)ccc2ccccc21)N1CCOCC1 | MTT | 100 µM | 48 h | inhibition | 90.5% |
| CC(=O)Nc1ccc(/C(C)=N/N=c2\sc(C(C)=O)nn2-c2ccc(C)cc2)cc1 | MTT | 0.625 µM |  | viability | 86.4% |
| COc1ccc(CNC[C@@](C)(O)[C@@H]2CC[C@@H](C)C[C@H]2OCc2ccccc2)cc1 | MTT | 30 µM | 72 h | inhibition | 97% |
| CC(=NNC(N)=S)c1ccc(Nc2nnc(-c3ccc(Cl)cc3)c3ccccc23)cc1 | MTT | 5 µM | 24 h | viability | 9.07% |
| CCOC(=O)c1nn(-c2cccc(Cl)c2)/c(=N/N=C(\C)c2ccc(NC(=O)c3ccccc3)cc2)s1 | MTT | 10 µM |  | viability | 2.41% |
